Screens as filed in PubChem BioAssay.
The full list was thinned out, with hits kept by preference.
CHOP inh = inhibitors of CHOP induction in ER stress response; CHO-K1 CHOP-promoter luciferase, tunicamycin-induced, 15-18 h; inhibition, % at 10 µM; hit rate 3.8% among 220,000;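 active = compounds that reduced the stress-induced luciferase reporter signal by more than about 70% of percent inhibition, limit read from the data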;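 also: 0% = tunicamycin plus vehicle and 100% = wells without tunicamycin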
XBP1 UPR activ = adaptive UPR (XBP1) activation; activation, % at 20 µM; CHO-XBP1 luciferase reporter, IRE1-XBP1 UPR activation, luminescence; percent of tunicamycin response, DMSO as zero; hit rate 0.33% among 330,000;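 active = versus positive control, 20 µM dose yields 30% or more activation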;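 also: 100% = tunicamycin at 10 µg/mL and 0% = DMSO only wells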
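Material: IRE1-XBP1 luciferase reporter CHO line / Quantity: one thousand reporter cells per well / Buffer or medium: F12 with 10% serum / Compound: 20 µM single concentration, DMSO 1% / Times: 6 h treatment, 37 °C / Detection: Steady-Glo luciferase glow luminescence, 10 min after reagent addition / Benchmarks: tunicamycin high, DMSO low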
UPR CHOP act = activators of apoptotic arm of unfolded protein response (CHOP); CHO-CHOP luciferase reporter, UPR activation, luminescence; percent of tunicamycin response over DMSO baseline; AID 449763; activation, % at 10 µM; hit rate 0.34% among 330,000;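 active = at 10 µM dose, activation of 40% or more, normalized to positive control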;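 also: 100% = tunicamycin at 10 µg/mL and 0% = DMSO alone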
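Test system: CHO-CHOP cells, stable luciferase reporter of PERK-eIF2a-CHOP signalling | Quantity: 500 CHO-CHOP cells per well | Buffer or medium: F12 plus 10% serum | Compound dosing: 10 µM single point, 0.5% DMSO | Schedule: 6 h compound treatment, 37 °C | Signal: Luciferase luminescence | Control set: Tunicamycin high control, DMSO low control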
697 NFkB inh = inhibitors of the PMA/ionomycin-induced NF-kB reporter in 697 B cells; 697 B-cell NF-kB luciferase reporter, 16 h; inhibition, % at 4 µM; hit rate 0.33% among 330,000; in the data active = inhibition above about 35%
Jurkat NFkB inh = lowers PMA/ionomycin-induced NF-kB signal in Jurkat cells; PMA/ionomycin-induced NF-kB luciferase reporter, luminescence; inhibition, % at 4 µM; hit rate 0.53% among 330,000; AID 435003; in the data active = inhibition above about 50%
Starred values were filed as active, the others as inactive; x = not tested or not shown.

SMILES | CHOP inh | XBP1 UPR activ | UPR CHOP act | 697 NFkB inh | Jurkat NFkB inh
CCn1c(-c2cc(-c3ccc(C)c(C)c3)nc3ccccc23)n[nH]c1=S | 75.8* | 0.6 | 1.4 | -19.2 | 3.9
C=CS(=O)(=O)c1sc(Cl)c(N2CCOCC2)c1[N+](=O)[O-] | 103.8* | x | x | x | x
O=c1c2ccc(Cl)cc2[nH]c(=S)n1CCC1=CCCCC1 | 83.6* | 0.5 | 2.7 | -30.3 | -23.4
O=C(O)CSc1cc(C(=O)c2ccccc2O)cn2c(=O)c3c4c(sc3nc12)CCCC4 | 89.4* | x | x | x | x
O=C(Nc1ccnn1C1CCN(Cc2cccc(OCCO)c2)CC1)C1CCOC1 (stereo not given) | x | -4.0 | 0.0 | 13.7 | -8.1
CC(=O)Oc1c(C(=O)c2nnc(C)o2)c(=O)n(C)c2ccccc12 | 11.6 | -1.6 | 0.1 | 6.7 | 2.3
Clc1ccc(-c2nc(N3CCCCC3)nc3ccccc23)cc1 | 9.1 | -2.6 | -2.2 | 0.1 | -0.7
COCc1cc(C)nc(NC2CCCCC2)c1C#N | 82.5* | 0.4 | -2.2 | 7.2 | -11.1
CCOC(=O)N1CCN(c2nc(C)cc(C(F)(F)F)n2)CC1 | 70.6* | 4.1 | -1.1 | -2.5 | -0.1
Cc1cc(-c2ccc(C(=O)O)s2)cnc1N | -26.1 | -1.1 | 3.9 | -62.2 | -4.8
Cc1ccc(C)c(NC(=O)CCN2CCN(CCO)CC2)c1 | x | -5.7 | 2.0 | 1.2 | -1.0
CCOc1ccc(-n2c(SC(C)C)nc3c(c2=O)SCC3)cc1 | 78.2* | 1.7 | -1.8 | -5.0 | -7.2
C/C(=C\C1CCCCC1)C(NC(=O)c1ccc(C(F)(F)F)cc1)c1ccc(-c2ccccc2)cc1 (stereo not given) | x | -3.0 | -0.2 | 5.9 | 11.6
CCOC(=O)NC(NC(=S)Nc1ccc(OC)cc1)C(Cl)(Cl)Cl (stereo not given) | -0.7 | 1.7 | -1.3 | 5.0 | -4.9
C/C(=N/NC(=O)CNC(=O)Cc1ccc(Cl)cc1)c1ccco1 | 3.1 | -0.9 | 0.6 | 2.4 | 7.9
O=C(Cn1cncc1-c1ccc([N+](=O)[O-])cc1)Nc1cccc2ccccc12 | 92.5* | x | x | x | x
O=C1[C@@H]2Cc3c([nH]c4ccccc34)[C@@H](c3ccccc3)N2C(=O)[C@@H]2Cc3c([nH]c4ccccc34)[C@@H](c3ccccc3)N12 | 106.1* | x | x | x | x
C/C(=N\NC(=S)NC1CCCCC1)c1c(F)cccc1F | 80.2* | -0.3 | 1.9 | -30.5 | 4.5
COc1ccc(C)cc1S(=O)(=O)N(C)CC(=O)N1CCCC1 | x | -5.3 | -0.4 | 1.2 | -16.8
COCCOC(=O)c1[nH]c2c(c1C)C(=O)CC(c1cccs1)C2 (stereo not given) | -7.6 | x | x | x | x
Cc1[nH]c(C)c(S(=O)(=O)N2CCN(c3ccc(Cl)cc3)CC2)c1C(=O)N1CCCC1 | x | -5.2 | 0.6 | -7.8 | 0.2
Cc1cc(C(=O)COC(=O)c2ccccc2Br)c(C)n1CC1CCCO1 (stereo not given) | 76.8* | -6.5 | -8.9 | -34.5 | 45.5
COc1ccc(NC(=O)Cn2nnc(C(=O)NCc3cccs3)c2N)cc1 | x | -2.8 | -1.0 | -5.9 | 7.8
CCNS(=O)(=O)c1ccc(CCC(=O)N2CCc3ccccc3C2)cc1 | x | -4.5 | 1.4 | 2.4 | 0.6
Cc1ccc2c(c1)C(=O)c1ccccc1CS2=O (stereo not given) | 23.1 | -1.8 | 1.5 | 26.6 | 5.6
SMILES | CHOP inh | XBP1 UPR activ | UPR CHOP act | 697 NFkB inh | Jurkat NFkB inh
COc1ccc2c(c1)-c1c(sn(-c3ccccc3)c1=S)C(C)(C)N2 | 70.0* | 2.2 | 0.5 | -27.1 | -9.4
CCCOc1ccc(CNC(=S)NCc2ccc(OC(C)C)cc2)cc1 | 82.1* | -3.8 | -2.2 | -7.7 | 16.1
Cc1ccccc1-c1nnc(SCc2ccccc2)o1 | 22.4 | 1.4 | 1.6 | -71.8 | -89.1
CCc1ccc(C2CC(=O)N(c3cccc(F)c3)C3=C2C(=O)OC3)cc1 (stereo not given) | 9.2 | -2.4 | 0.2 | -5.1 | -15.8
O=C(CC(=O)c1ccccc1)Nc1ccc(Cl)cc1 | x | 10.1 | 5.5 | 4.8 | -43.4
COc1cc(CNC2CCCC2)cc(Cl)c1OCc1ccccc1F | 78.7* | 1.6 | -0.8 | -36.3 | -5.9
O=C(N/N=C\C=C\c1ccco1)c1cc(-c2ccc3ccccc3c2)n[nH]1 | 80.5* | 4.9 | 5.4 | -228.1 | -97.9
O=C(CCNS(=O)(=O)c1ccccc1)OCC(=O)c1ccc(Cl)cc1 | x | -5.5 | -0.5 | -1.9 | -2.3
Cc1cc(C)cc(NC(=O)Nc2ccc(-n3ccc(C(F)(F)F)n3)cc2)c1 | 83.0* | -1.4 | 3.0 | -0.9 | -25.9
CCCc1nnc(NC(=O)C23CC4CC(CC(C4)C2)C3)s1 | x | 10.7 | 3.3 | -20.5 | -10.9
COc1cc2c(cc1OC)C(c1ccc(-c3cc(Cl)ccc3Cl)o1)=NCC2 | 84.6* | 4.2 | -1.1 | -11.3 | 11.5
O=C(CSc1nnc(COc2ccc(Cl)cc2)o1)OC1CCCCC1 | 74.4* | -0.8 | -0.7 | 1.2 | 6.2
O=C(NCc1ccccc1)N1CCN(c2ccc(Cl)c(Cl)c2)CC1 | 76.0* | 3.5 | -0.7 | 3.3 | 43.5
Cc1cc(C)c(S(=O)(=O)N2CCCC(C(=O)NCc3cccnc3)C2)c(C)c1 (stereo not given) | x | -5.1 | 2.1 | -3.3 | 8.8
CCOC(=O)c1cccc(NC(=O)/C=C/c2cccc([N+](=O)[O-])c2)c1 | 84.0* | 3.9 | 1.6 | 4.1 | 20.8
CCOC(=O)C1=C(CS(=O)(=O)c2ccc(F)cc2)NC(=O)NC1c1cc(OC)c(O)c(OC)c1 (stereo not given) | x | -3.6 | 1.1 | 7.8 | -4.3
CSc1ccccc1NC(=O)c1cc(CC(C)C)on1 | 75.2* | 0.0 | 4.8 | -38.7 | -39.5
COc1cc(/C=N/N=C(N)N)ccc1OCc1ccc(Cl)cc1 | 78.1* | 11.9 | -0.1 | -143.5 | -4.6
C=CCn1c(=NC(=O)c2ccc(S(=O)(=O)N3CCc4ccccc4C3)cc2)sc2cc(S(N)(=O)=O)ccc21 | 76.6* | -1.8 | 2.6 | -20.4 | 16.5
Cc1ccc2nc(SCC(=O)Nc3cc(C(C)(C)C)nn3-c3ccccc3)[nH]c2c1 | 72.3* | -1.2 | 0.5 | -13.7 | -4.1
CCOC(=O)c1cc(-c2ccccc2)n(CC(=O)Nc2ccc(OC)cc2)c1C | 74.8* | -2.9 | -1.8 | -7.3 | 9.7
COc1ccc([C@@H]2C[C@@H](c3ccccc3)Oc3c(C)ccc(C(C)C)c32)cc1 | x | -2.1 | -1.5 | 10.1 | 1.4
Cc1ccc(C(=O)NCC(=O)OCCOc2ccccc2Cl)cc1 | x | 5.5 | 3.8 | -26.1 | -23.1
Clc1ccc(-c2noc(CSc3nnc(Cc4cccs4)n3-c3ccccc3)n2)cc1 | 81.0* | -2.2 | 0.4 | -10.5 | 1.5
COc1cccc(OC)c1C(=O)NNS(=O)(=O)c1ccc2ccccc2c1 | x | -2.1 | -1.3 | 12.4 | -1.5
